The structures appear in SMILES notation.

The data set is described as follows: Toxicity liver stage against HepG2, at 10uM. The format is cell-based. The arrangement: test concentration 10 uM, cell line HepG2-A16-CD81EGFP. The settings on record: human, HepG2-A16-CD81EGFP cells; read-out: INHIBITION
An outline of the steps: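 Uninfected HepG2-A16-CD81EGFP cells, 3 × 10^3 per well, 1536-well, plated on prespotted compound at 10 μM final, parasite-free screening media added to match infected plates; puromycin 10 μM positive, DMSO 0.5% negative; run in parallel with 48 h PbLuc assay at 37 °C, 5% CO2; viability by CellTiter-Glo luminescence, normalized to controls.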
On to `Cc1ccc(C(=O)NC(C)Cn2cccn2)c(=O)[nH]1` (stereo not drawn), for which the cytotoxicity at 10 µM was -2.16%.
Consider `COC[C@]1(O)CCN(c2cc(OC)ncn2)CC1(C)C`, for which the cytotoxicity at 10 µM was 5.66%.
`O=C(C(O)c1ccccc1Cl)N1CCCN(Cc2cccnc2)CC1` (stereo not drawn): the cytotoxicity at 10 µM was 5.5%.
`Cc1cc(NC(=O)Cc2ccccc2O)cnc1N1CCCCC1`: the cytotoxicity at 10 µM was -0.134%.
As for `CC(NC(=O)Cc1cccs1)c1nnc2n1CCC2` (stereo not drawn), the cytotoxicity at 10 µM was -7.56%.
Consider `CCn1cc(NC(=O)NCC(C)(C)N2CCc3ccccc3C2)cn1`, for which the cytotoxicity at 10 µM was -5.16%.
The result for `Cc1csc(CCCNC(=O)NC2CC(=O)N(C(C)(C)C)C2)n1` (stereo not drawn) reads -8.88%; that for `CC(C)CN1CCC2(CCN(CC3CC3)CC2)C1=O`, 7.37%; that for `Cc1noc([C@@H](C)NCc2ccc(F)cc2)c1C(=O)O`, -5.57%.
With `Cc1cc(C(=O)NCc2ccc(F)cc2)c2c(C3CCCN3)noc2n1` (stereo not drawn), the cytotoxicity at 10 µM turned out to be 7.16%.
For `Cc1nc(CCCNC(=O)[C@H]2CNC[C@@H](C(=O)N3CCCC3)C2)sc1C`, the cytotoxicity at 10 µM is -132%.
Turning to `CCNC(=O)CN1CCN(Cc2nc3c(F)cccc3n2CC)CC1`, the cytotoxicity at 10 µM is -11.5%.
For the molecule `O=C1CO[C@@H]2CN(S(=O)(=O)c3ccc(F)cc3)C[C@H]2N1`, the cytotoxicity at 10 µM was 4.59%.
Regarding `CC1=Nc2c(c(=O)[nH]n2C(C)C)C(c2cccc(OC(F)F)c2)S1` (stereo not drawn), the cytotoxicity at 10 µM was determined as 8.13%.
In the case of `CC(C)c1nnc2n1CCN(Cc1ccc3c(c1)OCO3)CC2` it was 1.67%; in that of `CCCc1nc(C)c(C(=O)Nc2cccc(C)n2)s1`, -40.8%; in that of `CC(C)c1nc(C2CCCN2c2ccnc(C3CCCC3)n2)no1` (stereo not drawn), 28.5%.
Take `CC(C)NC(=O)N1C[C@@H]2C[C@H](C(=O)NCc3ccccc3)[C@H](C1)O2`: the cytotoxicity at 10 µM is -0.594%.
For the molecule `CC(C(=O)N(C)C)N1CCCN(C(=O)Oc2ccccc2)CC1` (stereo not drawn), the cytotoxicity at 10 µM is -0.37%.
Regarding `CCN(Cc1cnn(C)c1)C[C@H]1CC[C@@H](Cc2cccc(CN)c2)O1`, the cytotoxicity at 10 µM is -0.189%.
Turning to `Cc1ccc(NC(=O)NC(C)(C)c2noc(C)n2)cc1`, the cytotoxicity at 10 µM was found to be 12.6%.
As for `Cc1cccnc1NC(=O)c1ccc(-n2ncc(C#N)c2N)cc1`, the cytotoxicity at 10 µM is -9.35%.
For the molecule `CN(Cc1cc(C(C)(C)C)n[nH]1)C(=O)c1cn2ccsc2n1`, the cytotoxicity at 10 µM is -12.6%.
With `COCc1nc(N(C)C/C=C/c2ccccc2)c2cnn(C)c2n1`, the cytotoxicity at 10 µM was -2.21%.
In the case of `Cc1ccccc1CSc1nc(N)cc(N2CCCC(C(N)=O)C2)n1` (stereo not drawn) it was -2.32%; in that of `Cc1cc(C[C@@H]2COC[C@@H]2NC(=O)CCN2Cc3ccccc3C2)on1`, 3.86%.
On to `CC(=O)c1ccc(CNC(=O)c2cc(C)nn2C)nc1C`, for which the cytotoxicity at 10 µM is 6.21%.
For the molecule `Cc1ccc(CN2CCN(CC3CC3)[C@@H]3CS(=O)(=O)C[C@@H]32)cc1C`, the cytotoxicity at 10 µM came to 25.4%.
In the case of `Cc1ccc(-c2nc(C(=O)N(C)C3CCN(C)CC3)cs2)c(C)c1`, the cytotoxicity at 10 µM is -7.07%.
For `CCc1nc(CN2CCOC(Cn3nc(C)cc3C)C2)no1` (stereo not drawn), the cytotoxicity at 10 µM turned out to be 4.36%.
Consider `CCOC(=O)Cc1csc(NC(=O)c2ccc(=O)[nH]n2)n1`, for which the cytotoxicity at 10 µM is -1.23%.
As for `CC(C)C(O)C1CCN(c2ccnc(C(=O)NCc3ccco3)c2)CC1` (stereo not drawn), the cytotoxicity at 10 µM was -0.598%.
Turning to `O=C(O)c1ccccc1-n1cc(CN2CCC(c3cc[nH]n3)C2)cn1` (stereo not drawn), the cytotoxicity at 10 µM was 1.1%.
For the molecule `CN1CCOC(C(=O)Nc2ccc3c(c2)nc(C(C)(C)C)n3C)C1` (stereo not drawn), the cytotoxicity at 10 µM is -1.8%.
In the case of `CN1CCN(C(=O)c2ccc(=O)n(C)c2)Cc2ccccc21`, the cytotoxicity at 10 µM is -10.2%.
Consider `CC(C)c1ncc2c(n1)CN(Cc1nnc(Cc3ccccc3)o1)CC2`, for which the cytotoxicity at 10 µM is -12.6%.
`CC(Cn1ccnc1)NC(=O)N1CCN(Cc2cccs2)CC1` (stereo not drawn): the cytotoxicity at 10 µM is -5.36%.
On to `COc1cccc(CNC(=O)CC2CSc3nc(C)c(C)c(=O)n32)c1` (stereo not drawn), for which the cytotoxicity at 10 µM is -4.31%.

Source of the values: ChEMBL document CHEMBL4513216, “Probing the Open Global Health Chemical Diversity Library for Multistage-Active Starting Points for Next-Generation Antimalarials” (ACS Infect Dis, 2020).
